Assay results taken from ChEMBL document CHEMBL1641493, “Discovery of fused 5,6-bicyclic heterocycles as γ-secretase modulators” (Bioorg Med Chem Lett, 2011).
pIC50: −log10 of the molar value. The source made the active and inactive calls. The rule behind the calls is not given here.

Key:
Gamma-secretase = experiment: Inhibition of gamma secretase-mediated amyloid beta42 production in HEK293 cells by sandwich immunoassay; type: cell-based, Homo sapiens
Summary of the method: (§1)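 HEK293 cells stably transfected with APPsw-lon (pcDNA3.1) treated with compound for 5 h. Aβ in the conditioned medium measured by MSD electrochemiluminescent sandwich immunoassay, using TAG-G2-11/biotin-4G8 for Aβ42 and TAG-W02/biotin-4G8 for total Aβ. IC50 values derived for each, and the ratio taken as total Aβ IC50 over Aβ42 IC50.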

[1] = biological target: Gamma-secretase (Homo sapiens) (UniProt Q96BI3+Q9NZ42+Q8WW43+P49768+Q92542+P49810); experiment: Selectivity ratio of IC50 for gamma secretase-mediated total amyloid beta production to IC50 for gamma secretase-mediated amyloid beta42 production in HEK293 cells; type: cell-based; summary of the method: as §1
Rattus norvegicus [2] = experiment: Antialzheimer activity in CD rat assessed as decrease in amyloid beta42 level in brain at 30 mg/kg, po after 3 hrs; type: functional
Summary of the method: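 Male CD rats (~100 g) dosed orally at 30 mg/kg in 20% hydroxypropyl β-cyclodextrin, brains taken 3 h later and frozen on dry ice. Half cortex homogenized and extracted in 5 M guanidine-HCl/50 mM Tris-HCl pH 8, sonicated, and cleaned up by solid-phase extraction. Eluate dried and resuspended in PBS/0.5% Tween 20, then Aβ42 read by AlphaLISA. Result given as % change.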

Rattus norvegicus [3] = experiment: Antialzheimer activity in CD rat assessed as decrease in amyloid beta42 level in CSF at 30 mg/kg, po after 3 hrs; type: functional
Summary of the method: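 Male CD rats (~100 g) given a single oral dose of 30 mg/kg formulated in 20% hydroxypropyl β-cyclodextrin. CSF sampled 3 h after dosing, stored at -80 °C, and CSF Aβ42 quantified with AlphaLISA amyloid assay kits. Effect expressed as % change in Aβ42.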

| SMILES | pIC50 (Gamma-secretase) | Ratio IC50 [1] | further results |
| --- | --- | --- | --- |
| COc1cc(-c2nnc3n2CCCN3C(=O)c2ccc(F)cc2)ccc1-n1cnc(C)c1 | 4.71 | 1 |  |
| COc1cc(-c2nnc3n2CCCN3C(=O)N2CCOCC2)ccc1-n1cnc(C)c1 | 4.70 | 1 |  |
| COc1cc(-c2nnc3n2CCCN3C(=O)C(C)c2ccc(F)cc2)ccc1-n1cnc(C)c1 (stereo not drawn) | 6.31 | 41 |  |
| COc1cc(-c2nnc3n2CCCN3CCc2ccc(F)cc2)ccc1-n1cnc(C)c1 | 6.21 | 32 |  |
| COc1cc(-c2nnc3n2CCCN3Cc2ccc(Cl)c(Cl)c2)ccc1-n1cnc(C)c1 | 6.90 | 159 |  |
| COc1cc(-c2nnc3n2CCCN3Cc2ccc(C#N)cc2)ccc1-n1cnc(C)c1 | 5.60 | 3 |  |
| COc1cc(/C=C2\CCCN([C@@H](C)c3ccc(F)cc3)C2=O)ccc1-n1cnc(C)c1 |  |  | inhibition in vivo at 30 mg/kg (Rattus norvegicus [2]): 44%; inhibition in vivo at 30 mg/kg (Rattus norvegicus [3]): 55% |
| COc1cc(-c2nnc3n2CCCN3C(=O)Cc2ccc(F)cc2)ccc1-n1cnc(C)c1 | 5.72 | 10 |  |
| COc1cc(-c2nnc3n2CCCN3S(=O)(=O)c2ccc(F)cc2)ccc1-n1cnc(C)c1 | 5.65 | 9 |  |
| COc1ccc(CN2CCCn3c(-c4ccc(-n5cnc(C)c5)c(OC)c4)nnc32)cc1 | 5.85 | 14 |  |
| COc1cc(-c2nnc3n2CCCN3C(c2ccc(F)cc2)C2CC2)ccc1-n1cnc(C)c1 (stereo not drawn) | 4.79 | 1 |  |
| COc1cc(-c2nnc3n2CCCN3C(c2ccccc2)C2CC2)ccc1-n1cnc(C)c1 (stereo not drawn) | 4.70 | 1 |  |
| COc1cc(-c2nnc3n2CCCN3Cc2ccc(F)cc2)ccc1-n1cnc(C)c1 | 6.19 | 31 |  |
| CCCCCN1CCCn2c(-c3ccc(-n4cnc(C)c4)c(OC)c3)nnc21 | 5.85 | 14 |  |
| COc1cc(-c2nnc3n2CCCN3)ccc1-n1cnc(C)c1 | 4.70 | 1 |  |
| CCCCC(=O)N1CCCn2c(-c3ccc(-n4cnc(C)c4)c(OC)c3)nnc21 | 5.68 | 10 |  |

The next lines start with results.

| pIC50 (Gamma-secretase) | Ratio IC50 [1] | SMILES | further results |
| --- | --- | --- | --- |
| 6.35 | 29 | COc1cc(-c2noc3c2CCCN3[C@@H](C)c2ccc(F)cc2)ccc1-n1cnc(C)c1 |  |
| 6.47 | 58 | COc1cc(-c2nnc3n2CCCN3C(C)c2c(F)cc(F)cc2F)ccc1-n1cnc(C)c1 (stereo not drawn) |  |
| 6.03 | 21 | COc1cc(-c2noc3c2CCCN3[C@@H](C)c2cc(F)cc(F)c2)ccc1-n1cnc(C)c1 |  |
| 6.94 | 165 | COc1cc(-c2nnc3n2CCCN3C(C)c2cc(F)c(F)c(F)c2)ccc1-n1cnc(C)c1 (stereo not drawn) |  |
| 6.36 | 46 | COc1cc(-c2onc3c2CCCN3Cc2cc(F)cc(F)c2)ccc1-n1cnc(C)c1 |  |
| 6.45 | 48 | COc1cc(-c2onc3c2CCCN3Cc2ccc(F)cc2)ccc1-n1cnc(C)c1 | inhibition (Rattus norvegicus [2]): inactive; inhibition (Rattus norvegicus [3]): inactive |
| 6.79 | 46 | COc1cc(-c2n[nH]c3c2CCCN3C(C)c2ccc(F)cc2)ccc1-n1cnc(C)c1 (stereo not drawn) |  |
| 6.91 | 164 | CC[C@@H](c1cc(F)c(F)c(F)c1)N1CCCc2c(-c3ccc(-n4cnc(C)c4)c(OC)c3)n[nH]c21 | inhibition in vivo at 30 mg/kg (Rattus norvegicus [3]): 26% |
| 6.33 | 38 | COc1cc(-c2onc3c2CCCN3[C@@H](C)c2ccc(F)cc2)ccc1-n1cnc(C)c1 |  |
| 6.81 | 128 | CCC(c1ccc(F)cc1)N1CCCn2c(-c3ccc(-n4cnc(C)c4)c(OC)c3)nnc21 (stereo not drawn) |  |
| 5.86 | 14 | COc1cc(-c2noc3c2CCCN3[C@H](C)c2ccc(F)cc2)ccc1-n1cnc(C)c1 |  |
| 6.68 | 96 | CC[C@H](c1cc(F)c(F)c(F)c1)N1CCCc2c(-c3ccc(-n4cnc(C)c4)c(OC)c3)n[nH]c21 |  |
| 6.29 | 39 | COc1cc(-c2nnc3n2CCCN3C(C)c2ccc(F)cc2)ccc1-n1cnc(C)c1 (stereo not drawn) |  |
| 6.26 | 36 | COc1cc(-c2nnc3n2CCCN3Cc2ccc(F)c(F)c2)ccc1-n1cnc(C)c1 |  |
| 6.06 | 17 | CC[C@@H](c1ccc(F)cc1)N1CCCc2c(-c3ccc(-n4cnc(C)c4)c(OC)c3)noc21 |  |
| 6.84 | 138 | CCCC(c1ccc(F)cc1)N1CCCn2c(-c3ccc(-n4cnc(C)c4)c(OC)c3)nnc21 (stereo not drawn) |  |
| 6.27 | 37 | COc1cc(-c2onc3c2CCCN3[C@@H](C)c2ccccc2)ccc1-n1cnc(C)c1 |  |
| 6.27 | 37 | COc1cc(-c2noc3c2CCCN3[C@@H](C)c2cc(F)c(F)c(F)c2)ccc1-n1cnc(C)c1 |  |
| 6.70 | 99 | CCC(c1cc(F)c(F)c(F)c1)N1CCCc2c(-c3ccc(-n4cnc(C)c4)c(OC)c3)n[nH]c21 (stereo not drawn) |  |
